In ChEMBL document CHEMBL4033654, “Ortho group activation of a bromopyrrole ester in Suzuki-Miyaura cross-coupling reactions: Application to the synthesis of new microtubule depolymerizing agents with potent cytotoxic activities” (Bioorg Med Chem, 2017):
The source made the active and inactive calls. No cut-off for these calls is given here.

Columns and labels:
HeLa [1] = test: Antiproliferative activity against human HeLa cells expressing wild type beta3 tubulin after 48 hrs by SRB assay; format: functional, cell-based
In short: (§1)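 Cell growth measured by sulforhodamine B assay across a concentration range. IC50 is taken from the dose-response curves, as mean ± SD of at least 3 independent experiments, each run in triplicate. HeLa WT-βIII cells express βIII tubulin. SK-OV-3 MDR-1-M6/6 cells are the P-glycoprotein-expressing isogenic partner of parental SK-OV-3.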

MDA-MB-435 [2] = test: Antitumor activity against human MDA-MB-435 cells xenografted in athymic nude mouse assessed as tumor growth inhibition at 20 mg/kg, ip administered on day 2,4,6,8, and 11 measured on day 14; format: functional, organism-based
In short: (§2)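 Female athymic nude mice, six weeks old, bearing bilateral MDA-MB-435 xenografts averaging 200 mm3 at the start of treatment. […] Body weight recorded twice weekly through day 14. Tumor volumes analysed by 2-way ANOVA with Dunnett's post-hoc test.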

HeLa [3] = test: Antiproliferative activity against human HeLa cells after 48 hrs by SRB assay; format: functional, cell-based; in short: as §1
[4] = Antiproliferative activity against human SKOV3-MDR1-M6/6 cells after 48 hrs by SRB assay; format: functional, cell-based; settings: SKOV3-MDR1-M6/6, 48 h; in short: as §1
Mus musculus [5] = test: Toxicity in athymic nude mouse xenografted with human MDA-MB-435 cells assessed as body weight loss at 20 mg/kg, ip administered on day 2, 4, 6, 8 and 11 measured on day 14; format: organism-based; settings: in vivo; in short: as §2
MDA-MB-435 [6] = test: Antiproliferative activity against human MDA-MB-435 cells after 48 hrs by SRB assay; format: functional, cell-based; settings: MDA-MB-435, 48 h; in short: as §1
SK-OV-3 = test: Antiproliferative activity against human SKOV3 cells after 48 hrs by SRB assay; format: functional, cell-based; settings: SK-OV-3, 48 h; in short: as §1
[7] = Resistance index, ratio of IC50 for human SKOV3-MDR1-M6/6 cells to IC50 for human SKOV3 cells; format: functional
In short: (§3)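 Relative resistance is the SRB IC50 in the expressing line divided by the IC50 in the isogenic parental line. The pairs are HeLa WT-βIII over HeLa (βIII tubulin) and SK-OV-3 MDR-1-M6/6 over SK-OV-3 (P-glycoprotein).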

HeLa [8] = test: Resistance index, ratio of IC50 for human HeLa cells expressing wild type beta3 tubulin to IC50 for human HeLa cells; format: functional; in short: as §3
[9] = Induction of tubulin depolymerization in rat A-10 cells after 18 hrs by indirect immunofluorescence method; format: cell-based
In short: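 A-10 cells exposed to a wide range of concentrations. Microtubules stained by indirect immunofluorescence, with nuclei counterstained. The percentage of depolymerized cellular microtubules is estimated visually. EC50, the concentration giving 50% loss of cellular microtubules, is found by linear regression.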

Mus musculus [10] = test: Toxicity in athymic nude mouse xenografted with human MDA-MB-435 cells assessed as overt toxicity at 75 mg/kg, ip administered daily for 9 days measured on day 14; format: organism-based; settings: in vivo, 216 h
In short: (§4)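 Six-week-old female athymic nude mice implanted bilaterally with MDA-MB-435 cells. Dosing starts when tumors average 200 mm3. Drug given at 75 mg/kg/dose i.p. daily on days 0–8, solubilized in 2:1 Tween80:DMSO and diluted into PBS. Mice weighed twice weekly. On day 14, tumors excised and weighed and compared with control by unpaired two-tailed Student's t-test. Tumor volumes analysed by 2-way ANOVA with Dunnett's test.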

MDA-MB-435 [11] = test: Antitumor activity against human MDA-MB-435 cells xenografted in athymic nude mouse assessed as tumor growth inhibition at 75 mg/kg, ip administered daily for 9 days measured on day 14; format: functional, organism-based; in short: as §4
MDA-MB-435 [12] = test: Antitumor activity against human MDA-MB-435 cells xenografted in athymic nude mouse assessed as reduction in mean tumor mass at 75 mg/kg, ip administered daily for 9 days measured on day 14; format: functional, organism-based; in short: as §4

| IC50 (HeLa [1]) [nM] | IC50 (HeLa [3]) [nM] | IC50 (MDA-MB-435 [6]) [nM] | IC50 (SK-OV-3) [nM] | EC50 [9] [nM] | SMILES | TGI (MDA-MB-435 [2]) | IC50 [4] [nM] | Activity (Mus musculus [5]) [%] | Ratio IC50 [7] | Ratio IC50 (HeLa [8]) | Activity (Mus musculus [10]) | TGI (MDA-MB-435 [11]) | Activity (MDA-MB-435 [12]) |
| --- | --- | --- | --- | --- | --- | --- | --- | --- | --- | --- | --- | --- | --- |
| 21.1 | 1.5 | 2 | – | – | CC(=O)O[C@H]1C(=O)[C@@]2(C)[C@H]([C@H](OC(=O)c3ccccc3)[C@]3(O)C[C@H](OC(=O)[C@H](O)[C@@H](NC(=O)c4ccccc4)c4ccccc4)C(C)=C1C3(C)C)[C@]1(OC(C)=O)CO[C@@H]1C[C@@H]2O [PACLITAXEL] | Active | 2330 | 2.5 | – | – | – | – | – |
| 26.1 | 20.6 | 19.6 | 26.2 | 88 | CCOC(=O)c1[nH]c(C#N)c(-c2ccc(OC)c(OC)c2OC)c1Br | – | 42.2 | – | 1.6 | 1.3 | – | – | – |
| 4.1 | 5 | 2.7 | 5.3 | 9.2 | CCOC(=O)c1[nH]c(C=NO)c(-c2ccc(OC)c(OC)c2OC)c1Br (mixture of isomers) | – | 6.6 | – | 1.2 | 0.9 | Non-Toxic | Active | Active |
| 25 | 18 | 14 | 23.1 | 56 | CCOC(=O)c1[nH]c(/C=N/O)c(-c2ccc(OC)c(OC)c2OC)c1Br | – | 41.6 | – | 1.8 | 1.4 | – | – | – |
| 140 | 131 | 116 | 210 | 1000 | CCOC(=O)c1[nH]c(Cl)c(-c2ccc(OC)c(OC)c2OC)c1Cl | – | 140 | – | 0.67 | 1.1 | – | – | – |
| 31.3 | 29.4 | 25.3 | 33.7 | 108 | CCOC(=O)c1[nH]c(/C=N\O)c(-c2ccc(OC)c(OC)c2OC)c1Br | – | 49.6 | – | 1.5 | 1.1 | – | – | – |
| 15.7 | 12.9 | 10.4 | 15.2 | 37 | CCOC(=O)c1[nH]c(Br)c(-c2ccc(OC)c(OC)c2OC)c1Br | – | 10.6 | – | 0.7 | 1.2 | – | – | – |
